Results on two molecules are retold here after ChEMBL document CHEMBL5674869, “The Histone Methyltransferase Inhibitor A-366 Uncovers a Role for G9a/GLP in the Epigenetics of Leukemia” (PLoS One, 2015).

Structures are written as SMILES. The source made the active and inactive calls. No cut-off for these calls is given here.

Data set [1] deals with T1, Histone-lysine N-methyltransferase EHMT2 (Homo sapiens) (UniProt Q96KQ7).
T1 sequence (whole entry): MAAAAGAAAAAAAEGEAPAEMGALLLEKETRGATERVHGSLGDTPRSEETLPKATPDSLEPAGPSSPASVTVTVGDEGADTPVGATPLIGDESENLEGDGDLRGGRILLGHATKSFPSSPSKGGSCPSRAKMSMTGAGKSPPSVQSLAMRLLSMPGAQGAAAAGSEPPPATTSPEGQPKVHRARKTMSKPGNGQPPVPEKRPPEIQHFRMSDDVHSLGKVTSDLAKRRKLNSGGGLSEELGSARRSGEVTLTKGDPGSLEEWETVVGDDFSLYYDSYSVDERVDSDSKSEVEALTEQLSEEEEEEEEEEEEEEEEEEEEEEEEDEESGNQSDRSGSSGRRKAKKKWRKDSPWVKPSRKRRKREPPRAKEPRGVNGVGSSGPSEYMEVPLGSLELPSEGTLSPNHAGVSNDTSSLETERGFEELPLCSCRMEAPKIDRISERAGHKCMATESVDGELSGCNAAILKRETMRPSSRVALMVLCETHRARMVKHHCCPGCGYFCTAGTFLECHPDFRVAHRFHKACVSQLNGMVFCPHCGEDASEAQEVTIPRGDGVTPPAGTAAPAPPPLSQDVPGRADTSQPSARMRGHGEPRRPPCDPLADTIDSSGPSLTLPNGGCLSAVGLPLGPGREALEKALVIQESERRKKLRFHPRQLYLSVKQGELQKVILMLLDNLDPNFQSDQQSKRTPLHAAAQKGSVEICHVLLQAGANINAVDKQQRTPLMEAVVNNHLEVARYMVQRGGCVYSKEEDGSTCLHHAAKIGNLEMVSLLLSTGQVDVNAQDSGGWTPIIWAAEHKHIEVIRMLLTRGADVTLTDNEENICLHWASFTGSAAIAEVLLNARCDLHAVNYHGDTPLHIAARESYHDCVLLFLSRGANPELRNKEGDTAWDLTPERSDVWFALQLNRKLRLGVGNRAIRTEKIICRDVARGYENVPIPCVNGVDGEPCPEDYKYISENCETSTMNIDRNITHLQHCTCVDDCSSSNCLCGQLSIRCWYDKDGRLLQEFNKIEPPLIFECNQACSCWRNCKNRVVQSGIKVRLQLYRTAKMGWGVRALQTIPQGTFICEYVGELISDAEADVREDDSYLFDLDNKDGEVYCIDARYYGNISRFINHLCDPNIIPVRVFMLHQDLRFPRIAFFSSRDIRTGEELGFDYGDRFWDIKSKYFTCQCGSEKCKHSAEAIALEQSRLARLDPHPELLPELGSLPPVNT
Description: Inhibition of G9a in human PC-3 cells assessed as effect on H3k4me3 levels at 0.3 to 3 uM after 72 hrs by Western blot analysis. Format: cell-based. The following applies: dose 0.3-3 µM. A digest of the protocol: (§1)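 PC-3 prostate cells incubated with DMSO, 0.3 or 3 μM compound for 72 h. Lysates probed by western blot with antibodies to H3K9me2, H3K4me2, H3K4me3, H3K9me3, H4K20me1, H4K20me3, H3K36me2 and H3K27me3.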
(A western blot detects proteins with antibodies after separation by electrophoresis.)

For data set [2], the target named is T1, Histone-lysine N-methyltransferase EHMT2 (Homo sapiens). Description: Inhibition of G9a in human PC-3 cells assessed as effect on H4k20me1 levels at 0.3 to 3 uM after 72 hrs by Western blot analysis. Format: cell-based. The following applies: dose 0.3-3 µM. A digest of the protocol:
as §1

Data set [3] shares this target. Description: Inhibition of G9a in human PC-3 cells assessed as effect on H4k20me3 levels at 0.3 to 3 uM after 72 hrs by Western blot analysis. Format: cell-based. The note with it: dose 0.3-3 µM. Put shortly:
as §1

Data set [4] relates to HT-1080. The data set is described as follows: Antiproliferative activity against human HT-1080 cells upto 10 uM after 5 days by Cell-Titer-Glo assay. Type of data set: functional, cell-based. The following applies: time 5.0 day. A digest of the protocol: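 ATCC tumor lines were grown in their recommended media with 10% FBS and STR-authenticated. Cells were exposed to compound for the stated number of days. Viable cells were read by CellTiter-Glo endpoint. Inhibition was the ratio of treated to untreated wells, with cell-free wells set as 100% inhibition. The EC50 was taken from the dose response.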

The test system of data set [5] is MV4-11. Description: Antiproliferative activity against human MV4-11 cells after 14 days by Cell-titer Glo assay. Type of data set: functional, cell-based. The note with it: time 14.0 day. Put shortly: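 Leukemia cells (MV4;11 or HL-60) in medium with 10% FBS were treated with a dose range of compound for 14 days. Proliferation was read by CellTiter-Glo endpoint, with inhibition set against untreated controls and cell-free wells as 100% inhibition. Viability was also measured in parallel by trypan blue exclusion.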

For data set [6], the system named is MV4-11. Description: Induction of cell cycle arrest in human MV4-11 cells assessed as increase in subG0/G1 cells after 14 days by propidium iodide staining based flow cytometry. The note with it: time 14.0 day. Format: functional. A digest of the protocol: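 MV4;11 cells treated 14 days with compound over a concentration range. They were then washed in cold PBS and stained 20 min with 50 μg/ml propidium iodide, 0.1 mg/ml RNase A, 0.1% BSA and 0.1% Triton X-100. Cell-cycle DNA content, including sub-G1/G0 fraction, measured by flow cytometry on BD LSR-II.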
On the technique in general: In flow cytometry, cells or beads pass a laser one at a time.

Data set [7] relates to MV4-11. The data set is described as follows: Antitumor activity against human MV4-11 cells xenografted in SCID/beige mouse assessed as tumor growth inhibition at 30 mg/kg/day via osmotic-mini pump for 14 days. Type of data set: functional. The following applies: MV4-11, 336 h, time 14 day. A digest of the protocol:
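MV4;11 cells mixed with 50% Matrigel, 5 x 10^6 cells injected subcutaneously in flank of 6–8 week old female SCID-beige mice. At ~200 mm3, mice allocated by tumor volume (n = 10/group). Dosed by osmotic mini-pump in 98% PEG-400/2% Tween-80 for 14 days. Calipers read 2 times weekly, V = (L x W2)/2. %TGI computed from control versus treated mean tumor volumes.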
On the technique in general: Xenograft models place foreign cells or tissue in a host animal.

A short description of data set [8]: Drug level in SCID/beige mouse brain xenografted with human MV4-11 cells at 30 mg/kg/day via osmotic-mini pump. The note with it: in vivo. Format: ADME, organism-based. A digest of the protocol:
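Tumor-bearing SCID-beige female mice (6–8 wk) with subcutaneous flank MV4;11 xenografts (5 x 10^6 cells in 50% Matrigel, grown to ~200 mm3). Compound given by osmotic mini-pump at 30 mg/kg/day in 98% PEG-400/2% Tween-80. Separate PK/PD arm sacrificed after 2, 7 and 14 days of treatment; plasma and tissues collected and analyzed for drug levels.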

In data set [9] the target is T1, Histone-lysine N-methyltransferase EHMT2 (Homo sapiens). The data set is described as follows: Inhibition of G9a in human HL-60 cells assessed as increase in cell differentiation marker CD11b for 14 days by flow cytometry. The note with it: time 14.0 day.
Data set [10] has the same target. The data set is described as follows: Inhibition of G9a in human MV4-11 cells assessed as increase in cell differentiation marker CD11b for 14 days by flow cytometry. The following applies: time 14.0 day.
Data set [11] concerns MCF7. The data set is described as follows: Antiproliferative activity against human MCF7 cells assessed as inhibition of colony formation at 10 uM after 14 days by crystal violet staining based clonogenic assay. Format: functional, cell-based. The note with it: time 14.0 day. A digest of the protocol:
(§2)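 Clonogenic assay: 500 live cells per well were seeded into six-well plates in drug-free medium. Compound diluted in culture medium was added 24 h later. Cells were cultured at 37°C, then fixed and stained with 0.2% crystal violet. Colonies were counted on an automated colony counter.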

In data set [12] the test system is MDA-MB-231. The data set is described as follows: Antiproliferative activity against human MDA-MB-231 cells assessed as inhibition of colony formation at 10 uM after 14 days by crystal violet staining based clonogenic assay. Format: functional, cell-based. The following applies: time 14.0 day. A digest of the protocol:
as §2

As usually defined, the inhibition in vivo is the relative decrease from the control value, in per cent. With `COc1cc2c(cc1OCCCN1CCCC1)N=C(N)C21CCC1`, the inhibition result in data set [1], in [2] and in data set [3] was “inactive” throughout. Further, the result in data set [4] was inactive. In addition, the result in data set [5] and in data set [6] was Active. Also, the inhibition in vivo at 30 mg/kg/day in data set [7] came to 45%. Also, the Drug uptake entry in data set [8] was “Active”. In addition, the inhibition result in [9] and in [10] was “Active” throughout.
Take `COc1cc2c(NC3CCN(C(C)C)CC3)nc(C3CCCCC3)nc2cc1OCCCN1CCCC1`: the result in [11] and in [12] was Active.
